Source: ChEMBL document CHEMBL4043295, “Marbostat-100 Defines a New Class of Potent and Selective Antiinflammatory and Antirheumatic Histone Deacetylase 6 Inhibitors” (J Med Chem, 2018)
Activity calls are given as the source filed them. No cut-off for these calls is given here.

Experiments:
Histone deacetylase 8 = target: T1, Histone deacetylase 8 (Homo sapiens, UniProt Q9BY41); test: Inhibition of recombinant human C-terminal His-tagged HDAC8 (1 to 377 residues) expressed in baculovirus-infected insect cells using RHK(Ac)K(Ac)AMC as substrate after 60 mins by fluorimeter
T1 sequence (Q9BY41 whole entry): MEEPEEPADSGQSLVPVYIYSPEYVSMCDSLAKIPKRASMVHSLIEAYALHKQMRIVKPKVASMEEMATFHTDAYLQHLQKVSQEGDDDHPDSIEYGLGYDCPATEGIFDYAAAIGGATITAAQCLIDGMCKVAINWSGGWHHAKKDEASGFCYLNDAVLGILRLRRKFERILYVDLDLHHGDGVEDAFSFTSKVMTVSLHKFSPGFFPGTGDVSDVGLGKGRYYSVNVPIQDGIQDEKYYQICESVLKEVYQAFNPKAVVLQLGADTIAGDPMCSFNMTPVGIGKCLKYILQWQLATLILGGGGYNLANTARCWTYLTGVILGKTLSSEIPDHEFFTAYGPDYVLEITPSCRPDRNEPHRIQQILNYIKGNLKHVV

Homo sapiens = species: Homo sapiens; test: Selectivity ratio of Ki for recombinant human C-terminal GST-tagged HDAC2 to Ki for full length recombinant human N-terminal GST-tagged HDAC6
In short: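 Recombinant human HDAC2 and HDAC6 enzymes, fluorescence-based activity assay. […] IC50s were curve-fitted from duplicate determinations. Ki was calculated from IC50 by the Cheng–Prusoff equation, and the ratio was taken from these Ki values. TSA served as internal standard.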

Histone deacetylase 2 = Histone deacetylase 2 (Homo sapiens, UniProt Q92769); test: Inhibition of full length recombinant human C-terminal GST-tagged HDAC2 expressed in baculovirus-infected insect cells using RHKK(Ac)AMC as substrate after 60 mins by fluorimeter
[1] = target: T2, Protein deacetylase HDAC6 (Homo sapiens, UniProt Q9UBN7); test: Inhibition of full length recombinant human N-terminal GST-tagged HDAC6 expressed in baculovirus-infected Sf9 insect cells using RHKK(Ac)AMC as substrate after 90 mins by fluorimeter
T2 sequence (Q9UBN7 whole entry): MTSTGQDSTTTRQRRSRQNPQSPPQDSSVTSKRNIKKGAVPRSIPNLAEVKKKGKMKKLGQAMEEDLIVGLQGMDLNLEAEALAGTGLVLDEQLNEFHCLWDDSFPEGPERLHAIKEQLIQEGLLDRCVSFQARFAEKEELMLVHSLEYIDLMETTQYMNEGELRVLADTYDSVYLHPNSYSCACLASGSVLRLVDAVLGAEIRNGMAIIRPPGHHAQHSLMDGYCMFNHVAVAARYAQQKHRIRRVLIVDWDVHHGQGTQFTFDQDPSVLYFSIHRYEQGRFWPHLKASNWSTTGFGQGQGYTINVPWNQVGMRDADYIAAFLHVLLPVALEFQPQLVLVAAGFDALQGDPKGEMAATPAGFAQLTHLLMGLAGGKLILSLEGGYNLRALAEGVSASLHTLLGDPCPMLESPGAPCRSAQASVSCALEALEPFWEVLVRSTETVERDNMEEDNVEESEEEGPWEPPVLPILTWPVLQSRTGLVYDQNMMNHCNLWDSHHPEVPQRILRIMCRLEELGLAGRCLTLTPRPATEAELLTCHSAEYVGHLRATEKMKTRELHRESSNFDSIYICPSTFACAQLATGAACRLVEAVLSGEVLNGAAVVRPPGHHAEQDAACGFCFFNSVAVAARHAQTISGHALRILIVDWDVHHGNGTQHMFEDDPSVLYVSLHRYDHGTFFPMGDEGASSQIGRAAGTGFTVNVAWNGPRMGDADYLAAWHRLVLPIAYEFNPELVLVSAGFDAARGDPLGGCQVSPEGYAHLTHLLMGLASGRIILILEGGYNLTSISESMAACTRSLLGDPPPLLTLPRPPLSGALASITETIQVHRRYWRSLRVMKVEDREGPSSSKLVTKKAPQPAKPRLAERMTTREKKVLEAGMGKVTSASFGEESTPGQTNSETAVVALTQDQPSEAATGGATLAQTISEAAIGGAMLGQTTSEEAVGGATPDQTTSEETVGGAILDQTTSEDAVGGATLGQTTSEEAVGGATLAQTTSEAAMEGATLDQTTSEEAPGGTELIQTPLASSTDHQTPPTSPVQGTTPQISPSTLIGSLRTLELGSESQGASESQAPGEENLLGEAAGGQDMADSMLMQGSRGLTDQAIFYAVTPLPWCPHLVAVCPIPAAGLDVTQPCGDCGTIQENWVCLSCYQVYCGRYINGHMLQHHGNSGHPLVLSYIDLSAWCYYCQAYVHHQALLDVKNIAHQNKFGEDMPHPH

[2] = target: T3, Protein deacetylase HDAC6 (Homo sapiens) (UniProt Q9UBN7); test: Inhibition of HDAC6 in human MV4-11 cells assessed as induction of alpha-tubulin hyperacetylation after 24 hrs by Western blot method; format: cell-based
T3 sequence (whole entry): T2 sequence (Q9UBN7 whole entry)
In short: (§1)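 MV4-11 cells were exposed to the inhibitor, from 5 nM to 10 µM for 24 h or at 50 nM for 10 min to 48 h. Lysates were immunoblotted for acetylated tubulin, acetylated histone H3 and HDAC6. Acetyl-tubulin was quantified by densitometry normalised to HSP90. MS-275 at 5 µM for 24 h was the comparator. Blots are representative of at least two independent experiments.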

Mus musculus [3] = test: Antiarthritic activity in DBA/1J mouse collagen-induced arthritis model assessed as decrease in clinical scores at 42.3 mg/kg, ip administered every morning for 6 days measured post last dose; format: functional, organism-based
In short: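 Collagen type II-induced arthritis in mice, second experiment, treated at 42.3 mg/kg (equimolar dose) versus vehicle. Clinical arthritis scores were followed from the beginning of treatment.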

Mus musculus [4] = test: Toxicity in DBA/1J mouse collagen-induced arthritis model assessed as effect on hemoglobin concentration at 42.3 mg/kg, ip administered every morning for 12 to 14 days measured post last dose relative to vehicle-treated control; format: organism-based; details: in vivo
Mus musculus [5] = test: Toxicity in DBA/1J mouse collagen-induced arthritis model assessed as effect on white blood cell count at 42.3 mg/kg, ip administered every morning for 12 to 14 days measured post last dose relative to vehicle-treated control; format: organism-based; details: in vivo
Mus musculus [6] = test: Antiarthritic activity in DBA/1J mouse collagen-induced arthritis model assessed as decrease in ratio of articular bone surface to articular bone volume at 42.3 mg/kg, ip administered every morning for 12 to 14 days measured post last dose by microCT method relative to vehicle-treated control; format: functional, organism-based
Mus musculus [7] = test: Toxicity in DBA/1J mouse collagen-induced arthritis model assessed as effect on red blood cell count at 42.3 mg/kg, ip administered every morning for 12 to 14 days measured post last dose relative to vehicle-treated control; format: organism-based; details: in vivo
Mus musculus [8] = test: Antiarthritic activity in DBA/1J mouse collagen-induced arthritis model assessed as reduction of articular bone erosion in arthritic hind paw at 42.3 mg/kg, ip administered every morning for 12 to 14 days measured post last dose by microCT method relative to vehicle-treated control; format: functional, organism-based
HEL = test: Cell cycle arrest in human HEL cells at 5 uM after 24 hrs by propidium iodide staining-based flow cytometric method; format: functional
MV4-11 [9] = test: Cell cycle arrest in human MV4-11 cells assessed as accumulation at sub-G1 phase at 5 uM after 24 hrs by propidium iodide staining-based flow cytometric method; format: functional
In short: (§2)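 Cells were stained with propidium iodide and analysed by flow cytometry for cell-cycle distribution and the subG1 fraction (fragmented DNA). Representative of at least two independent experiments.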

[10] = Inhibition of class 1 HDAC in human MV4-11 cells assessed as induction of histone hyperacetylation at 5 uM after 24 hrs by Western blot method; format: cell-based; in short: as §1
PBMC = test: Induction of apoptosis in human PBMC at 5 uM after 24 hrs by Annexin V/propidium iodide staining-based flow cytometric method; format: cell-based
Jurkat = test: Cell cycle arrest in human Jurkat cells at 5 uM after 24 hrs by propidium iodide staining-based flow cytometric method; format: functional
MV4-11 [11] = test: Cell cycle arrest in human MV4-11 cells assessed as accumulation at sub-G1 phase at 30 to 50 nM after 24 hrs by propidium iodide staining-based flow cytometric method; format: functional; in short: as §2

Chain of Histone deacetylase 2 (Q92769 whole entry): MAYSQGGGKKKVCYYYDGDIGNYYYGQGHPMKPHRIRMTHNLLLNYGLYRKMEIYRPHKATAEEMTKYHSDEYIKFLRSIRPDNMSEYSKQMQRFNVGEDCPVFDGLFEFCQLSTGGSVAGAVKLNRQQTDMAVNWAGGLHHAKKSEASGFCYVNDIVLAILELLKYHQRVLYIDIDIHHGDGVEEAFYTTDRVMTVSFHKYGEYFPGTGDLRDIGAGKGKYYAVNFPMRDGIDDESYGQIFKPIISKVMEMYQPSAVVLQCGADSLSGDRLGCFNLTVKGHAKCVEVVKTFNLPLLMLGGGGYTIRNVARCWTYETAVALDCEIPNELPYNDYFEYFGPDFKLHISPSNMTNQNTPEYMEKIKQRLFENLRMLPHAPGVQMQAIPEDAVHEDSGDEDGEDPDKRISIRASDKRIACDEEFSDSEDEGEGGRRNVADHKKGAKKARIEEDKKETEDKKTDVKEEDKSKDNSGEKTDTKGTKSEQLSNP

## O=C(NO)c1ccc(Cn2c3c(c4ccccc42)C2CCN(C3)C2)cc1 (centres undefined)
Histone deacetylase 8
  Ki: 1540 nM
Homo sapiens
  Ratio Ki: 940
Histone deacetylase 2
  Ki: 6100 nM
[1]
  Ki: 6.51 nM

## CN1C(=O)C2CN(Cc3c2c2ccccc2n3Cc2ccc(C(=O)NO)cc2)C1=S (centres undefined)
Histone deacetylase 8
  Ki: 40.4 nM
[2]
  alpha-tubulin hyperacetylation (active/not active): inactive
Histone deacetylase 2
  Ki: 469 nM
[1]
  Ki: 0.45 nM

## CN1C(=O)C2CN(Cc3c2c2ccccc2n3Cc2cccc(/C=C/C(=O)NO)c2)C1=O (centres undefined)
Histone deacetylase 8
  Ki: 13.1 nM
Histone deacetylase 2
  Ki: 768 nM
[1]
  Ki: 72.2 nM

## CN1C(=O)C2CN(Cc3c2c2cc(OCCN4CCOCC4)ccc2n3Cc2ccc(C(=O)NO)cc2)C1=O.Cl (centres undefined)
Mus musculus [3]
  Activity: Active
Mus musculus [4]
  Activity: Non-Toxic
Mus musculus [5]
  Activity: Non-Toxic
Histone deacetylase 8
  Ki: 721 nM
Histone deacetylase 2
  Ki: 313 nM
[1]
  Ki: 0.48 nM
Mus musculus [6]
  Activity: Active
Mus musculus [7]
  Activity: Non-Toxic
Mus musculus [8]
  Activity: Active

## O=C(NO)c1ccc(Cn2c3c(c4ccccc42)CCN2C(=O)CCCC32)cc1 (centres undefined)
Histone deacetylase 8
  Ki: 1680 nM
Histone deacetylase 2
  Ki: 7240 nM
[1]
  Ki: 30.2 nM

## CN1C(=O)C2c3c(n(Cc4ccc(C(=O)NO)cc4)c4ccccc34)CCN2C1=O (centres undefined)
Histone deacetylase 8
  Ki: 761 nM
Histone deacetylase 2
  Ki: 995 nM
[1]
  Ki: 1.86 nM

## COc1ccc2c3c(n(Cc4ccc(C(=O)NO)cc4)c2c1)CN1CC3C(=O)N(C)C1=O (centres undefined)
Histone deacetylase 8
  Ki: 93.3 nM
[2]
  alpha-tubulin hyperacetylation (active/not active): Active
Histone deacetylase 2
  Ki: 70.8 nM
[1]
  Ki: 0.32 nM

## COc1ccc2c(c1)c1c(n2Cc2ccc(C(=O)NO)cc2)CN2CC1C(=O)N(C)C2=O (centres undefined)
Histone deacetylase 8
  Ki: 124 nM
[2]
  alpha-tubulin hyperacetylation (active/not active): Active
Histone deacetylase 2
  Ki: 310 nM
[1]
  Ki: 0.15 nM

## CN1C(=O)C2CN(Cc3c2c2cc(OCc4ccccc4)ccc2n3Cc2ccc(C(=O)NO)cc2)C1=O (centres undefined)
[1]
  Ki: 0.08 nM

## Nc1ccccc1NC(=O)c1ccc(CNC(=O)OCc2cccnc2)cc1 [ENTINOSTAT]
HEL
  Activity: Active
MV4-11 [9]
  Activity: Active
[10]
  inhibition (INH): Active
PBMC
  Activity: Toxic
Jurkat
  Activity: Active

## CN1C(=O)[C@@H]2CN(Cc3c2c2ccccc2n3Cc2ccc(C(=O)NO)cc2)C1=O
Histone deacetylase 8
  Ki: 999 nM
Histone deacetylase 2
  Ki: 5200 nM
[1]
  Ki: 0.7 nM

## Cc1[nH]c2ccccc2c1CCNCc1ccc(/C=C/C(=O)NO)cc1
MV4-11 [11]
  Activity: Active

## CN1CN2Cc3c(c4ccccc4n3Cc3ccc(C(=O)NO)cc3)C(C2)C1=O (centres undefined)
Histone deacetylase 8
  Ki: 427 nM
[2]
  alpha-tubulin hyperacetylation (active/not active): inactive
Histone deacetylase 2
  Ki: 1360 nM
[1]
  Ki: 0.23 nM

## CN1C(=O)[C@H]2CN(Cc3c2c2ccccc2n3Cc2ccc(C(=O)NO)cc2)C1=O
Histone deacetylase 8
  Ki: 294 nM
Histone deacetylase 2
  Ki: 3200 nM
[1]
  Ki: 2.01 nM

## COc1ccc2c(c1)c1c(n2Cc2ccc(C(=O)NO)cc2)CN2CC1C(=O)N(C)C2 (centres undefined)
Histone deacetylase 8
  Ki: 299 nM
[2]
  alpha-tubulin hyperacetylation (active/not active): inactive
Histone deacetylase 2
  Ki: 370 nM
[1]
  Ki: 0.16 nM

## CN1C(=O)N2Cc3c(c4ccccc4n3Cc3ccc(C(=O)NO)cc3)C(C2)C1=S (centres undefined)
Histone deacetylase 8
  Ki: 701 nM
[2]
  alpha-tubulin hyperacetylation (active/not active): Active
Histone deacetylase 2
  Ki: 943 nM
[1]
  Ki: 0.88 nM

## CN1CC2CN(Cc3c2c2ccccc2n3Cc2ccc(C(=O)NO)cc2)C1=O (centres undefined)
Histone deacetylase 8
  Ki: 528 nM
[2]
  alpha-tubulin hyperacetylation (active/not active): Active
Histone deacetylase 2
  Ki: 484 nM
[1]
  Ki: 0.51 nM

## O=C(/C=C/c1ccc(Cn2c3c(c4ccccc42)CCN2C(=O)CCCC32)cc1)NO (centres undefined)
Histone deacetylase 8
  Ki: 720 nM
Histone deacetylase 2
  Ki: 234 nM
[1]
  Ki: 14.1 nM

## CN1C(=O)C2CN(Cc3c2c2ccc4ccccc4c2n3Cc2ccc(C(=O)NO)cc2)C1=O (centres undefined)
[1]
  Ki: 1.78 nM

## CN1C(=O)C2CN(Cc3c2c2ccccc2n3Cc2ccc(C(=O)O)cc2)C1=O (centres undefined)
Histone deacetylase 8
  Ki: > 40000 nM
Histone deacetylase 2
  Ki: > 10000 nM
[1]
  Ki: > 20000 nM

## CN1C(=O)C2CN(Cc3c2c2cc(O)ccc2n3Cc2ccc(C(=O)NO)cc2)C1=O (centres undefined)
[1]
  Ki: 0.42 nM

## CN1C(=O)C2CN(Cc3c2c2ccccc2n3Cc2ccc(/C=C/C(=O)NO)cc2)C1=O (centres undefined)
Histone deacetylase 8
  Ki: 205 nM
Histone deacetylase 2
  Ki: 66.5 nM
[1]
  Ki: 4.15 nM
